Reference: ChEMBL document CHEMBL4229530, “5-Adamantan thiadiazole-based thiazolidinones as antimicrobial agents. Design, synthesis, molecular docking and evaluation” (2018)
In brackets after ≈: the same amount, converted by molar mass.

Legend:
Pseudomonas aeruginosa [1] = experiment: Antibacterial activity against drug-resistant Pseudomonas aeruginosa after 24 hrs by INT dye based microdilution assay; assay type: functional
Summary of the method: (§1)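 Broth microdilution in tryptic soy broth. Overnight culture adjusted to 1×10^5 CFU/mL, giving 1.0×10^4 CFU per well. Compounds dissolved in 5% DMSO and tested at 0.001-1.0 mg/ml. Plates incubated 24 h at 37°C. INT (0.2 mg/mL) then added, with 30 min at 37°C. Duplicate, repeated three times.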

Listeria monocytogenes = experiment: Antibacterial activity against Listeria monocytogenes NCTC 7973 after 24 hrs by INT dye based microdilution assay; assay type: functional; settings: NCTC 7973, 24 h
Summary of the method: (§2)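 Broth microdilution in tryptic soy broth: overnight bacterial culture adjusted to 1×10^5 CFU/mL, 1.0×10^4 CFU per well; compounds dissolved in 5% DMSO, tested at 0.001-1.0 mg/ml; 24 h at 37°C. Streptomycin and ampicillin as positive controls, 5% DMSO as negative control; duplicate, repeated three times.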

Staphylococcus aureus [2] = experiment: Antibacterial activity against Staphylococcus aureus ATCC 6538 after 24 hrs by INT dye based microdilution assay; assay type: functional; settings: ATCC 6538, 24 h; summary of the method: as §2
Aspergillus ochraceus = experiment: Antifungal activity against Aspergillus ochraceus ATCC 12066 after 72 hrs by serial dilution assay; assay type: functional; settings: ATCC 12066, 72 h
Summary of the method: (§3)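 Modified microdilution: fungal spores washed off malt agar with sterile 0.85% saline plus 0.1% Tween 80, adjusted to about 1.0×10^5 per 100 µL well. Compounds in 5% DMSO (0.001-1.0 mg/ml) in malt broth; 72 h at 28°C on rotary shaker (160 rpm). MIC is lowest concentration without visible growth under binocular microscope. Bifonazole and ketoconazole controls (1-3500 µg/mL); three independent experiments in duplicate.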

Bacillus cereus = experiment: Antibacterial activity against Bacillus cereus after 24 hrs by INT dye based microdilution assay; assay type: functional; summary of the method: as §2
Micrococcus flavus = experiment: Antibacterial activity against Micrococcus flavus ATCC 10240 after 24 hrs by INT dye based microdilution assay; assay type: functional; settings: ATCC 10240, 24 h; summary of the method: as §2
Escherichia coli [3] = experiment: Antibacterial activity against drug-resistant Escherichia coli after 24 hrs by INT dye based microdilution assay; assay type: functional; summary of the method: as §1
Penicillium ochrochloron = experiment: Antifungal activity against Penicillium ochrochloron ATCC 9112 after 72 hrs by serial dilution assay; assay type: functional; settings: ATCC 9112, 72 h; summary of the method: as §3
Salmonella typhimurium = experiment: Antibacterial activity against Salmonella typhimurium ATCC 13311 after 24 hrs by INT dye based microdilution assay; assay type: functional, Salmonella enterica subsp. enterica serovar Typhimurium; settings: Salmonella enterica, ATCC 13311, 24 h; summary of the method: as §2
Escherichia coli [4] = experiment: Antibacterial activity against Escherichia coli ATCC 35210 after 24 hrs by INT dye based microdilution assay; assay type: functional; settings: ATCC 35210, 24 h; summary of the method: as §2
Talaromyces funiculosus = experiment: Antifungal activity against Penicillium funiculosum ATCC 36839 after 72 hrs by serial dilution assay; assay type: functional; settings: ATCC 36839, 72 h; summary of the method: as §3
Aspergillus versicolor = experiment: Antifungal activity against Aspergillus versicolor ATCC 11730 after 72 hrs by serial dilution assay; assay type: functional; settings: ATCC 11730, 72 h; summary of the method: as §3
Penicillium verrucosum = experiment: Antifungal activity against Penicillium cyclopium var verucosum after 72 hrs by serial dilution assay; assay type: functional; summary of the method: as §3
Trichoderma viride = experiment: Antifungal activity against Trichoderma viride IAM 5061 after 72 hrs by serial dilution assay; assay type: functional; settings: IAM 5061, 72 h; summary of the method: as §3
Staphylococcus aureus [5] = experiment: Antibacterial activity against methicillin-resistant Staphylococcus aureus after 24 hrs by INT dye based microdilution assay; assay type: functional; summary of the method: as §1
Pseudomonas aeruginosa [6] = experiment: Antibacterial activity against Pseudomonas aeruginosa ATCC 27853 after 24 hrs by INT dye based microdilution assay; assay type: functional; settings: ATCC 27853, 24 h; summary of the method: as §2
Aspergillus niger = experiment: Antifungal activity against Aspergillus niger ATCC 6275 after 72 hrs by serial dilution assay; assay type: functional; settings: ATCC 6275, 72 h; summary of the method: as §3
Aspergillus fumigatus = experiment: Antifungal activity against Aspergillus fumigatus isolate 1022 after 72 hrs by serial dilution assay; assay type: functional; settings: isolate 1022, 72 h; summary of the method: as §3
Enterobacter cloacae = experiment: Antibacterial activity against Enterobacter cloacae after 24 hrs by INT dye based microdilution assay; assay type: functional; summary of the method: as §2

SMILES | MIC (Pseudomonas aeruginosa [1]) [µM] | MIC (Listeria monocytogenes) [µM] | MIC (Staphylococcus aureus [2]) [µM] | MIC (Aspergillus ochraceus) [µM] | MIC (Bacillus cereus) [µM] | MIC (Micrococcus flavus) [µM] | MIC (Escherichia coli [3]) [µM] | MIC (Penicillium ochrochloron) [µM] | MIC (Salmonella typhimurium) [µM] | MIC (Escherichia coli [4]) [µM] | MIC (Talaromyces funiculosus) [µM] | MIC (Aspergillus versicolor) [µM] | MIC (Penicillium verrucosum) [µM] | MIC (Trichoderma viride) [µM] | MIC (Staphylococcus aureus [5]) [µM] | MIC (Pseudomonas aeruginosa [6]) [µM] | MIC (Aspergillus niger) [µM] | MIC (Aspergillus fumigatus) [µM] | MIC (Enterobacter cloacae) [µM]
Cc1ccc(/C=C2/S/C(=N/c3nnc(C45CC6CC(CC(C6)C4)C5)s3)NC2=O)cc1 | 115 (≈ 50.1 µg/mL) | 59.3 (≈ 25.9 µg/mL) | 0.115 (≈ 0.05 µg/mL) | 183 (≈ 79.9 µg/mL) | 115 (≈ 50 µg/mL) | 115 (≈ 50 µg/mL) | 0.115 (≈ 0.0501 µg/mL) | 183 (≈ 79.9 µg/mL) | 59.3 (≈ 25.9 µg/mL) | 0.115 (≈ 0.05 µg/mL) | 183 (≈ 79.9 µg/mL) | 183 (≈ 79.9 µg/mL) | 0.183 (≈ 0.0801 µg/mL) | 367 (≈ 160 µg/mL) | 0.115 (≈ 0.0501 µg/mL) | 115 (≈ 50 µg/mL) | 183 (≈ 79.9 µg/mL) | 367 (≈ 160 µg/mL) | 115 (≈ 50 µg/mL)
O=C1N/C(=N\c2nnc(C34CC5CC(CC(C5)C3)C4)s2)S/C1=C/c1ccc([N+](=O)[O-])cc1 | 8 (≈ 3.74 µg/mL) | 33 (≈ 15.4 µg/mL) | 0.0165 (≈ 0.00772 µg/mL) | 12.3 (≈ 5.75 µg/mL) | 16.5 (≈ 7.72 µg/mL) | 22 (≈ 10.3 µg/mL) | 0.006 (≈ 0.00281 µg/mL) | 8 (≈ 3.74 µg/mL) | 16.5 (≈ 7.72 µg/mL) | 0.022 (≈ 0.0103 µg/mL) | 12.3 (≈ 5.75 µg/mL) | 8 (≈ 3.74 µg/mL) | 0.0165 (≈ 0.00772 µg/mL) | 6 (≈ 2.81 µg/mL) | 0.008 (≈ 0.00374 µg/mL) | 22 (≈ 10.3 µg/mL) | 16.5 (≈ 7.72 µg/mL) | 8 (≈ 3.74 µg/mL) | 18 (≈ 8.42 µg/mL)
O=C1N/C(=N\c2nnc(C34CC5CC(CC(C5)C3)C4)s2)S/C1=C/c1ccc(Cl)cc1Cl | 163 (≈ 80 µg/mL) | 163 (≈ 80.1 µg/mL) | 0.0203 (≈ 0.00998 µg/mL) | 81.4 (≈ 40 µg/mL) | 163 (≈ 80.1 µg/mL) | 163 (≈ 80.1 µg/mL) | 0.0203 (≈ 0.00998 µg/mL) | 163 (≈ 80.1 µg/mL) | 81.5 (≈ 40.1 µg/mL) | 0.163 (≈ 0.0801 µg/mL) | 163 (≈ 80.1 µg/mL) | 163 (≈ 80.1 µg/mL) | 0.0814 (≈ 0.04 µg/mL) | 81.4 (≈ 40 µg/mL) | 0.0814 (≈ 0.04 µg/mL) | 163 (≈ 80.1 µg/mL) | 81.4 (≈ 40 µg/mL) | 81.4 (≈ 40 µg/mL) | 163 (≈ 80.1 µg/mL)
COc1ccc(/C=C2/S/C(=N/c3nnc(C45CC6CC(CC(C6)C4)C5)s3)NC2=O)cc1 | 111 (≈ 50.1 µg/mL) | 44.8 (≈ 20.3 µg/mL) | 0.0448 (≈ 0.0203 µg/mL) | 99.8 (≈ 45.2 µg/mL) | 99.5 (≈ 45 µg/mL) | 99.5 (≈ 45 µg/mL) | 0.0553 (≈ 0.025 µg/mL) | 99.8 (≈ 45.2 µg/mL) | 44.8 (≈ 20.3 µg/mL) | 0.0995 (≈ 0.045 µg/mL) | 99.8 (≈ 45.2 µg/mL) | 99.8 (≈ 45.2 µg/mL) | 0.0998 (≈ 0.0452 µg/mL) | 179 (≈ 81 µg/mL) | 0.111 (≈ 0.0501 µg/mL) | 99.5 (≈ 45 µg/mL) | 179 (≈ 81 µg/mL) | 99.8 (≈ 45.2 µg/mL) | 99.5 (≈ 45 µg/mL)
CN(C)c1ccc(/C=C2/S/C(=N/c3nnc(C45CC6CC(CC(C6)C4)C5)s3)NC2=O)cc1 | 150 (≈ 70.1 µg/mL) | 69.5 (≈ 32.4 µg/mL) | 0.139 (≈ 0.0648 µg/mL) | 150 (≈ 69.8 µg/mL) | 139 (≈ 64.8 µg/mL) | 139 (≈ 64.8 µg/mL) | 0.0751 (≈ 0.035 µg/mL) | 150 (≈ 69.8 µg/mL) | 69.5 (≈ 32.4 µg/mL) | 0.139 (≈ 0.0648 µg/mL) | 150 (≈ 69.8 µg/mL) | 150 (≈ 69.8 µg/mL) | 0.301 (≈ 0.14 µg/mL) | 301 (≈ 140 µg/mL) | 0.15 (≈ 0.0701 µg/mL) | 69.5 (≈ 32.4 µg/mL) | 150 (≈ 69.8 µg/mL) | 301 (≈ 140 µg/mL) | 139 (≈ 64.8 µg/mL)
O=C1N/C(=N\c2nnc(C34CC5CC(CC(C5)C3)C4)s2)S/C1=C/c1c(F)cccc1F | 393 (≈ 180 µg/mL) | 21.8 (≈ 10 µg/mL) | 0.0436 (≈ 0.02 µg/mL) | 393 (≈ 180 µg/mL) | 43.6 (≈ 20 µg/mL) | 43.6 (≈ 20 µg/mL) | 0.393 (≈ 0.18 µg/mL) | 393 (≈ 180 µg/mL) | 43.6 (≈ 20 µg/mL) | 0.0436 (≈ 0.02 µg/mL) | 393 (≈ 180 µg/mL) | 393 (≈ 180 µg/mL) | 0.393 (≈ 0.18 µg/mL) | 393 (≈ 180 µg/mL) | 0.393 (≈ 0.18 µg/mL) | 43.6 (≈ 20 µg/mL) | 393 (≈ 180 µg/mL) | 393 (≈ 180 µg/mL) | 21.8 (≈ 10 µg/mL)
CC1(C)S[C@@H]2[C@H](NC(=O)[C@H](N)c3ccccc3)C(=O)N2[C@H]1C(=O)O [AMPICILLIN] | 1240 (≈ 433 µg/mL) | 372 (≈ 130 µg/mL) | 0.248 (≈ 0.0867 µg/mL) |  | 248 (≈ 86.7 µg/mL) | 248 (≈ 86.7 µg/mL) | 1.24 (≈ 0.433 µg/mL) |  | 248 (≈ 86.7 µg/mL) | 0.372 (≈ 0.13 µg/mL) |  |  |  |  |  | 744 (≈ 260 µg/mL) |  |  | 248 (≈ 86.7 µg/mL)
CN[C@@H]1[C@H](O[C@H]2[C@H](O[C@H]3[C@H](O)[C@@H](O)[C@H](N=C(N)N)[C@@H](O)[C@@H]3N=C(N)N)O[C@@H](C)[C@]2(O)C=O)O[C@@H](CO)[C@H](O)[C@H]1O [STREPTOMYCIN] | 129 (≈ 75 µg/mL) | 258 (≈ 150 µg/mL) | 0.172 (≈ 0.1 µg/mL) |  | 43 (≈ 25 µg/mL) | 86 (≈ 50 µg/mL) | 0.258 (≈ 0.15 µg/mL) |  | 172 (≈ 100 µg/mL) | 0.172 (≈ 0.1 µg/mL) |  |  |  |  | 0.258 (≈ 0.15 µg/mL) | 172 (≈ 100 µg/mL) |  |  | 43 (≈ 25 µg/mL)
